“And” between values parts separate entries of the source, which are not always exact repeats. Identical values can stand only once.
How the values were obtained:
[1] = Oral bioavailability in Rhesus monkey (dose 16 mg/kg); format: ADME, organism-based, Macaca mulatta; settings: in vivo
How it was run: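 Two female and two male rhesus monkeys were dosed orally (16 mg/kg) and then iv (1 mg/kg) after a 2-week washout. Plasma was sampled from 1 min to 8 h, extracted liquid-liquid into benzene or cyclohexane, and quantified by reverse-phase HPLC (detection limit 10 ng/mL). AUC was calculated by the trapezoidal rule, and bioavailability = (AUCpo/dose)/(AUCiv/dose) × 100.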

Rhesus monkey [2] = experiment: In vivo plasma levels in Rhesus monkey was determined at a dose of 8 mg/kg administered orally; format: functional, organism-based; parameters: dose 8 mg/kg; settings: Cercopithecidae
Rhesus monkey [3] = experiment: In vivo plasma levels in Rhesus monkey was determined at a dose of 8 mg/kg administered orally; none detected; format: functional, organism-based; parameters: dose 8 mg/kg; settings: Cercopithecidae
Human rhinovirus sp. [4] = experiment: Compound was tested for resistance (survivors(%)) by extended cycle replication assay conducted in 1 ug/mL Enviroxime.(3A amino acid substitution Glu 34 to Val).; format: functional
How it was run: (§1)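 Values are expressed relative to a no-drug control. Mutants of rhinovirus 14 were isolated, sequenced and assayed for resistance by earlier-reported procedures.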

Human rhinovirus sp. [5] = experiment: Compound was tested for resistance (survivors(%)) by extended cycle replication assay conducted in 1 ug/mL Enviroxime.(3A amino acid substitution Ile 42 to Val); format: functional; how it was run: as §1
Human rhinovirus sp. [6] = experiment: Compound was tested for resistance (survivors(%)) by extended cycle replication assay conducted in 1 ug/mL Enviroxime.(3A amino acid substitution Asp 28 to Tyr).; format: functional; how it was run: as §1
Human rhinovirus sp. [7] = experiment: Compound was tested for resistance (survivors(%)) by extended cycle replication assay conducted in 1 ug/mL Enviroxime.(3A amino acid substitution Gly 72 to Ser); format: functional; how it was run: as §1
Human rhinovirus sp. [8] = experiment: Compound was tested for resistance (survivors(%)) by extended cycle replication assay conducted in 1 ug/mL Enviroxime. wild type; format: functional; how it was run: as §1
Human rhinovirus sp. [9] = experiment: Compound was tested for resistance (survivors(%)) by extended cycle replication assay conducted in 1 ug/mL Enviroxime.(3A amino acid substitution Met 54 to Ile); format: functional; how it was run: as §1
Human rhinovirus sp. [10] = experiment: Compound was tested for resistance (survivors(%)) by extended cycle replication assay conducted in 1 ug/mL Enviroxime.(3A amino acid substitution Ile 32 to Val); format: functional; how it was run: as §1
Human rhinovirus sp. [11] = experiment: Compound was tested for resistance (survivors(%)) by extended cycle replication assay conducted in 1 ug/mL Enviroxime.(3A amino acid substitution Glu 51 to Val); format: functional; how it was run: as §1
Human rhinovirus sp. [12] = experiment: Compound was tested for resistance (survivors(%)) by extended cycle replication assay conducted in 1 ug/mL Enviroxime.(3A amino acid substitution Ile 77 to Val).; format: functional; how it was run: as §1
Rattus norvegicus [13] = species on record: Rattus norvegicus; experiment: In vitro hepatic microsomal metabolism in rat; format: functional; settings: Liver
How it was run: (§2)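 Microsomes from F344 rat, beagle dog, cynomolgus monkey or pooled human were incubated at 37 °C in a shaking bath. The oxidative arm used pH 7.4 Tris with NADPH and was run 3 h. The glucuronidation arm used pH 7.4 Tris-Brij with MgCl2 and UDPGA and was run 1 h. Compound was added from an acetone stock. Reactions were stopped with chilled acetonitrile, and unincubated controls were compared. Remaining parent was measured by HPLC.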

Mus musculus [14] = species on record: Mus musculus; experiment: In vitro hepatic microsomal metabolism in mouse; format: functional; settings: Liver
Monkey = experiment: In vitro hepatic microsomal metabolism in monkey; format: functional; settings: Cercopithecidae, Liver; how it was run: as §2
Canis familiaris = species on record: Canis familiaris; experiment: In vitro hepatic microsomal metabolism in dog; format: functional; settings: Canis lupus familiaris, Liver; how it was run: as §2
Homo sapiens = species on record: Homo sapiens; experiment: In vitro hepatic microsomal metabolism in human; format: functional; settings: Liver; how it was run: as §2
Rattus norvegicus [15] = species on record: Rattus norvegicus; experiment: In vitro hepatic microsomal metabolism in rat.; format: functional; settings: Liver; how it was run: as §2
Mus musculus [16] = species on record: Mus musculus; experiment: In vitro Hepatic microsomal metabolism in mouse; format: functional; settings: Liver
rhinovirus B14 [17] = experiment: % survivors was determined against mutants of human rhinovirus 14 by extended cycle replication assay in 1 ug/mL enviroxime by different amino acid substitution by different amino acid substitution; format: functional; how it was run: as §1
rhinovirus B14 [18] = experiment: % survivors was determined against mutants of human rhinovirus 14 by extended cycle replication assay in 1 ug/mL enviroxime; format: functional; how it was run: as §1
rhinovirus B14 [19] = experiment: (§3) % survivors was determined against mutants of human rhinovirus 14 by extended cycle replication assay in 1 ug/mL enviroxime by different amino acid substitution; format: functional; how it was run: as §1
Human rhinovirus sp. [20] = experiment: as §3; format: functional; how it was run: as §1

SMILES: C#C/C=C(\c1ccc([S+](C)[O-])cc1)c1ccc2nc(N)n(S(=O)(=O)C(C)C)c2c1 (configuration not stated)
- bioavailability [1]: 3%

SMILES: C#C/C=C(\c1ccccc1)c1ccc2nc(N)n(S(=O)(=O)C(C)C)c2c1
- Plasma concentration (Rhesus monkey [2]): 70 ng/mL
- bioavailability [1]: 9%

SMILES: C=C/C=C(\c1ccccc1)c1ccc2nc(N)n(S(=O)(=O)C(C)C)c2c1
- Plasma concentration (Rhesus monkey [3]): none detected

SMILES: C#C/C=C(\c1ccc(SC)cc1)c1ccc2nc(N)n(S(=O)(=O)C(C)C)c2c1
- bioavailability [1]: 5%

SMILES: C#C/C=C(\c1ccc(OC)cc1)c1ccc2nc(N)n(S(=O)(=O)C(C)C)c2c1
- Survivors (Human rhinovirus sp. [4]): 5%
- Survivors (Human rhinovirus sp. [5]): 5.6%
- Survivors (Human rhinovirus sp. [6]): 4.7%
- Survivors (Human rhinovirus sp. [7]): 6.8%
- Survivors (Human rhinovirus sp. [8]): 0.05%
- Survivors (Human rhinovirus sp. [9]): 3.5%
- Survivors (Human rhinovirus sp. [10]): 2.3%
- bioavailability [1]: 5%
- Survivors (Human rhinovirus sp. [11]): 3.8%
- Survivors (Human rhinovirus sp. [12]): 2.2%

SMILES: C#C/C=C(\c1ccc(OCC)cc1)c1ccc2nc(N)n(S(=O)(=O)C(C)C)c2c1
- bioavailability [1]: 4%

SMILES: C#C/C=C(\c1ccc(F)cc1)c1ccc2nc(N)n(S(=O)(=O)C(C)C)c2c1
- Metabolism (Rattus norvegicus [13]): 29%
- Metabolism (Mus musculus [14]): 13%
- bioavailability [1]: 23%
- Metabolism (Monkey): 37%
- Metabolism (Canis familiaris): 31%
- Metabolism (Homo sapiens): 12%

SMILES: C/C=C(\c1ccccc1)c1ccc2nc(N)n(S(=O)(=O)C(C)C)c2c1 [ENVIRADENE]
- Plasma concentration (Rhesus monkey [2]): 14 ng/mL
- Plasma concentration (Rhesus monkey [2]; tested as the 2H-labelled form): 10 ng/mL
- Metabolism (Rattus norvegicus [15]): 27%
- Metabolism (Monkey): 88%
- Metabolism (Canis familiaris): 40%
- Metabolism (Homo sapiens): 73%
- Metabolism (Mus musculus [16]): 36%

SMILES: CC(C)S(=O)(=O)n1c(N)nc2ccc(/C(=N/O)c3ccccc3)cc21 [ENVIROXIME]
- Survivors (Human rhinovirus sp. [4]): 1.5%
- Survivors (Human rhinovirus sp. [5]): 1.7%
- Survivors (rhinovirus B14 [17]): 1.5%
- Survivors (Human rhinovirus sp. [6]): 2%
- Survivors (Human rhinovirus sp. [7]): 4.9%
- Survivors (Human rhinovirus sp. [8]): 0.07%
- Survivors (Human rhinovirus sp. [9]): 1.9%
- Metabolism (Rattus norvegicus [13]): 39%
- Survivors (rhinovirus B14 [18]): 0.6% and 2.1%
- Metabolism (Mus musculus [14]): 24%
- Survivors (Human rhinovirus sp. [10]): 0.7%
- Survivors (Human rhinovirus sp. [11]): 1.3%
- Survivors (rhinovirus B14 [19]): 5.5%
- Survivors (Human rhinovirus sp. [20]): 1.1% and 0.03%
- Metabolism (Monkey): 80%
- Metabolism (Canis familiaris): 37%
- Metabolism (Homo sapiens): 98%
- Survivors (Human rhinovirus sp. [12]): 0.7%

Reference: ChEMBL document CHEMBL1130029 (J Med Chem, 1997)
